# This excerpt belongs to a sample that is enriched for hits.
# HCT116 PTEN-null – growth suppressors of cells with PTEN tumor suppressor deletion | viability, % at 10 µM | HCT116 PTEN-null viability, CellTiter-Glo, 60 h; stronger effect = lower value | 140,000 tested, 1.2% active;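 active = viability at or below a set limit, 4 SD under the median of all tested compounds, cut at about 3.7% in these data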;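 also: PTEN knockout HCT116 line with beta catenin targeted HCT116 as companion control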
# H69AR inhibit – growth inhibitors of human H69AR lung tumor cells. H69AR lung tumor viability, ATP luminescence, 72 h; stronger effect = lower value. 85,000 tested, 6% active. viability, % at 10 µM;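 active = viability at or below 40%; inactive = viability above 40%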;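 also: multidrug resistant small cell line overexpressing MRP-1 efflux transporter; 100% = mean luminescence of untreated control wells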
# HUVEC inhibit – inhibitors of human endothelial cell proliferation. HUVEC proliferation, CellTiter-Glo luminescence, 72 h; stronger effect = lower value. viability, % at 10 µM (by protocol). 86,000 tested, 1.1% active;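 active = viability at or below 30%; inactive = viability above 30%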;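 also: 100% = median luminescence of DMSO-only cell control wells on each plate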
# Fibroblast inh – blocks proliferation of human lung fibroblasts; LL 47 human lung fibroblast viability, ATP luminescence; stronger effect = lower value; viability, % at 10 µM; 85,000 tested, 1.1% active; AID 719;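 active = viability at or below 50% in the single dose screen; inactive = viability above 50%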;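 also: compound exposure lasted 72 h before the ATP readout; 100% = median luminescence of untreated cell-only wells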
#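 test system = LL 47 human lung fibroblasts | amount = 1,150 fibroblasts seeded per well | medium = 15% FBS in IMEM | times = overnight cell rest, 72 h compound treatment at 37 °C | measured by = CellTiter-Glo luminescence measuring cellular ATP | read-out = viability percentage against median untreated-cell control | benchmarks = cell-only wells, no compound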
# bCat KO growth – beta-catenin-lacking colon tumor cell growth suppression | HCT116 beta-catenin knockout viability, CellTiter-Glo, 60 h; stronger effect = lower value | viability, % at 10 µM | 140,000 tested, 1.5% active;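 active = viability at or under a set limit, the compound median less 4 SD, cut at about 6% in these data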;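 also: 0% = Hyamine 1622 control at 20 µM and 100% = untreated cell control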
# * marks the source's active call; other numbers are inactive results; / = not tested or not shown.
SMILES,HCT116 PTEN-null,H69AR inhibit,HUVEC inhibit,Fibroblast inh,bCat KO growth
CCCCN(CC)S(=O)(=O)c1ccc(C(=O)N=c2sc3cc(NC(C)=O)ccc3n2C)cc1,0.7*,/,/,/,0.6*
O=C(NCCc1ccccc1)C(c1cccs1)N(C(=O)CCl)c1ccc(Cl)cc1 (stereo not given),0.8*,/,/,/,1.1*
COc1ccc(NC(=O)Nc2nccs2)cc1,53.4,20.3*,57.2,85.8,45.8
O=[N+]([O-])c1cccc(/C=C/c2nc3ccc([N+](=O)[O-])cc3[nH]2)c1,3.7*,/,/,/,9.3
O=C(Nc1ccc(Cl)c(Cl)c1)Nc1ccccc1NS(=O)(=O)c1cccs1,96.8,/,/,/,95.0
CC(C)CNC(=O)CSc1nc(-c2cccs2)cc(C(F)(F)F)n1,91.0,94.6,99.8,101.3,85.9
N#C/C(=C/c1ccc(-c2ccc(S(N)(=O)=O)cc2)o1)C(=O)Nc1ccccc1,79.5,/,/,/,72.1
CCOc1cc2[nH]c(=S)n(CCN3CCC(C)CC3)c(=O)c2cc1OCC,64.3,58.4,96.1,101.1,60.2
Cc1ccccc1-c1nnc(-c2ccccc2)o1,85.4,92.0,99.8,93.2,88.1
O=C(C[n+]1cc2ccccc2c2ccccc21)c1ccccc1,48.1,/,/,/,33.7
Cc1cc(C)c2c(c1)/C(=C/C(=O)c1ccc(Br)s1)C(=O)N2,1.8*,1.8*,7.1*,15.4*,1.8*
COc1cccc(NC(=O)COc2c(F)c(F)c(C(F)(F)F)c(F)c2F)c1,92.5,/,/,/,99.7
O=C(O)CCS(=O)(=O)c1nc(-c2cccs2)cc(C(F)(F)F)n1,103.5,33.0*,92.7,92.2,93.9
CCn1c(=N)c(C(=O)NC)cc2c(=O)n3cccc(C)c3nc21,/,74.6,92.0,93.2,/
Clc1ccc(Cn2cc(/C=N/n3cnnc3)c3ccccc32)c(Cl)c1,86.2,74.6,13.1*,76.2,84.2
O=C(/C=C/c1ccco1)NC(=S)NNC(=O)c1ccco1,62.1,61.5,28.0*,92.3,59.9
C/C(=N/NC(=O)C1CCN(S(=O)(=O)c2ccc(C)cc2)CC1)c1cccc([N+](=O)[O-])c1,86.9,/,/,/,88.0
Cc1nc(S(=O)(=O)N(C)c2ccccc2)c(C#N)c(C)c1Cl,4.1,4.2*,83.4,39.4*,3.3*
CCN1CCN(c2ncc(C(=O)Nc3c(F)cc(F)cc3Br)c3ccccc23)CC1,19.9,21.4*,58.6,82.7,15.5
Cc1ccc(-c2nnc3ccc(SCC(=O)N4CCc5ccccc54)nn23)cc1,93.8,31.8*,44.8,84.9,89.0
O=C(O)c1ccc(COc2ccc3c4c(c(=O)oc3c2)CCC4)o1,94.3,91.9,111.9,102.6,100.7
c1ccc2sc(SCc3ccc(-c4nnco4)cc3)nc2c1,62.0,105.7,95.4,99.9,56.0
Cc1cccc(-n2nnnc2SCC(=O)c2cc(C)n(Cc3ccco3)c2C)c1,99.0,7.3*,49.4,/,96.4
O=c1ccc(NS(=O)(=O)c2ccc(Cl)cc2)cn1Cc1ccc(Cl)c(Cl)c1,91.0,/,/,/,86.0
C=CCn1c(C)cc(C(=O)Cn2ncc(Cl)c(Cl)c2=O)c1C,1.4*,/,/,/,1.7*
SMILES,HCT116 PTEN-null,H69AR inhibit,HUVEC inhibit,Fibroblast inh,bCat KO growth
O=C(Nc1nc2ccccc2[nH]1)c1ccc(Cl)c(S(=O)(=O)N2CCCC2)c1,39.0,12.0*,75.1,73.1,25.4
CC(=O)NCCC(=O)Nc1sc2c(c1-c1nc3ccccc3[nH]1)CCCC2,74.8,36.1*,77.5,99.6,74.6
C#CCOC(=O)Nc1ccc(=O)n(Cc2c(Cl)cccc2Cl)c1,85.5,/,/,/,91.1
CC(=O)n1cc(Nc2ccccc2C(=O)O)c2ccccc21,83.9,54.0,105.2,100.9,93.8
Cc1cccc(C)c1NC(=O)C1(NC(=O)C2CCCN2C(=O)OC(C)(C)C)CCCCC1 (stereo not given),66.6,103.2,100.0,105.4,72.7
O=C(Nc1ccc(F)cc1)c1sc(Cl)nc1-c1ccccc1,95.1,/,/,/,102.8
CCOc1ccc(S(=O)(=O)NCCC(=O)OC(C)C(=O)N2CCc3ccccc32)cc1 (stereo not given),79.6,55.3,90.8,92.9,71.2
COc1cc(OC)cc(-c2nnc(Nc3nc4c(F)cccc4s3)o2)c1,66.1,44.2,66.7,71.5,55.3
Cc1nc2ccc(NC(=O)c3ccc(F)c(S(=O)(=O)N4CCOCC4)c3)cc2s1,94.3,52.5,80.6,109.3,91.9
O=C(/C=C/c1cccc2ccccc12)c1ccncc1,0.9*,/,/,/,1.0*
COc1ccc(/C=C2\N=C(SC)N(C)C2=O)cc1,94.6,/,/,/,100.4
Cc1cc(C)n(CCCNC(=O)c2ccc(S(=O)(=O)NCc3ccco3)cc2)n1,105.8,91.6,93.1,88.3,94.7
COc1ccc(/C=N/Nc2ccc([N+](=O)[O-])cc2)cc1Cn1cc([N+](=O)[O-])cn1,93.3,13.7*,47.6,92.0,89.3
Cc1[nH]c2ccccc2c1SCCN,/,34.6*,96.0,94.0,/
O=C1CCN(N=Nc2cccc(Cl)c2)N1,85.1,30.8*,81.6,100.6,83.5
O=C(NCCCn1ccnc1)c1cc2nc(-c3ccc(Br)cc3)cc(C(F)(F)F)n2n1,70.6,4.2*,56.7,93.6,75.1
O=C(c1ccco1)N1CCN(C(=O)c2cc(-c3ccccn3)nc3ccc(Cl)cc23)CC1,81.5,38.4*,86.2,97.6,74.8
CCCCC(=O)Nc1ccc(C(=O)Nc2ccc(S(=O)(=O)Nc3nccc(C)n3)cc2)cc1,100.4,/,/,/,93.5
O=C(Cn1nnc(-c2ccccc2NC(=O)c2ccco2)n1)NC1CCCCC1,76.8,81.9,95.2,88.3,92.7
O=C(Nc1ccc(O)c(-c2nc3ccccc3s2)c1)c1cccs1,100.0,/,/,/,91.1
CCc1ccc(C(=O)/C=C/c2ccc([N+](=O)[O-])o2)cc1,1.5*,2.6*,21.1*,14.5*,1.9*
O=C(/C=C/c1ccccc1)NC1CCSC1=O (stereo not given),90.5,/,/,/,90.1
Cc1ccc(N2CCN(C(=O)c3ccccc3NC(=O)/C=C\C(=O)O)CC2)cc1,87.3,/,/,/,77.4
O=c1c(F)cn(C2CCCO2)c(=O)n1Cc1c(Cl)cccc1Cl (stereo not given),88.6,28.3*,88.0,90.7,83.7
COc1ccccc1NC(=O)N(Cc1ccc2c(c1)OCO2)Cc1nc2ccccc2c(=O)[nH]1,109.3,9.4*,63.0,73.6,97.2

# Screening results as filed in PubChem BioAssay.
